# Laboratory results taken from ChEMBL document CHEMBL3603753, “Carbamoyl Triazoles, Known Serine Protease Inhibitors, Are a Potent New Class of Antimalarials” (J Med Chem, 2015).
# The source made the active and inactive calls. The rule behind the calls is not given here.
# Experiments:
# [1] = target: T1, Subtilisin-like protease 1 (Plasmodium falciparum, UniProt O61142); test: Inhibition of Plasmodium falciparum recombinant SUB1 using SERA4st1F-6R12 substrate incubated for 55 mins by fluorescence spectrophotometry
# T1 sequence (O61142 whole entry): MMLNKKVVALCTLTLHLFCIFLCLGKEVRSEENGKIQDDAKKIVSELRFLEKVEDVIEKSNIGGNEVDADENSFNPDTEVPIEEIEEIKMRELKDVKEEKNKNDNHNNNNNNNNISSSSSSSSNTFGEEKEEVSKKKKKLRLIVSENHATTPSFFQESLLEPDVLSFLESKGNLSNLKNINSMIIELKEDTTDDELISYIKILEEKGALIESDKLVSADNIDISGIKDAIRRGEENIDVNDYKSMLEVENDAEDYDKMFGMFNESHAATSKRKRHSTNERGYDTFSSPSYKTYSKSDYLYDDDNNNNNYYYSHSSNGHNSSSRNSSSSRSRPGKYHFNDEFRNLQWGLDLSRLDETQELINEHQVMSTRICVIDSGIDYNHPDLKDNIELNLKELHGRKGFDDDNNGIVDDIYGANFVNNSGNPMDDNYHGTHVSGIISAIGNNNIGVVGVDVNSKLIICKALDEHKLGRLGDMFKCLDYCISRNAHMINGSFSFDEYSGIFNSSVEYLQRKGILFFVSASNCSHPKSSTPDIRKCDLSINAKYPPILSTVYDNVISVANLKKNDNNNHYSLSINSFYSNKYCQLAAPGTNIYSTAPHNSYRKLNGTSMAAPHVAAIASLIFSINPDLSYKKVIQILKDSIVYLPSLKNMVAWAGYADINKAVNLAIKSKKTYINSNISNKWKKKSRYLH
# [2] = test system: Plasmodium falciparum; test: Antimalarial activity against Plasmodium falciparum 3D7 infected in erythrocytes incubated for 48 hrs by [3H]hypoxanthine incorporation assay; type: functional, organism-based
# [3] = test system: Liver microsome; test: Intrinsic clearance in human liver microsomes; type: ADME
# [4] = Half life in mouse liver microsomes; type: ADME
# [5] = test system: Plasmodium falciparum; test: Antimalarial activity against Plasmodium falciparum 3D7 infected in erythrocytes incubated for 72 hrs by [3H]hypoxanthine incorporation assay; type: functional, organism-based
# [6] = Half life in human liver microsomes; type: ADME
# [7] = test system: Plasmodium falciparum; test: Antimalarial activity against Plasmodium falciparum infected in erythrocytes assessed as young trophozoites level at 10 times antimalarial IC50 level incubated for 24 and 48 hrs by Giemsa staining based microsocpy
# [8] = target: Acetylcholinesterase (Homo sapiens, UniProt P22303); test: Inhibition of human AChE
# Acetylcholinesterase, sequence (P22303 whole entry): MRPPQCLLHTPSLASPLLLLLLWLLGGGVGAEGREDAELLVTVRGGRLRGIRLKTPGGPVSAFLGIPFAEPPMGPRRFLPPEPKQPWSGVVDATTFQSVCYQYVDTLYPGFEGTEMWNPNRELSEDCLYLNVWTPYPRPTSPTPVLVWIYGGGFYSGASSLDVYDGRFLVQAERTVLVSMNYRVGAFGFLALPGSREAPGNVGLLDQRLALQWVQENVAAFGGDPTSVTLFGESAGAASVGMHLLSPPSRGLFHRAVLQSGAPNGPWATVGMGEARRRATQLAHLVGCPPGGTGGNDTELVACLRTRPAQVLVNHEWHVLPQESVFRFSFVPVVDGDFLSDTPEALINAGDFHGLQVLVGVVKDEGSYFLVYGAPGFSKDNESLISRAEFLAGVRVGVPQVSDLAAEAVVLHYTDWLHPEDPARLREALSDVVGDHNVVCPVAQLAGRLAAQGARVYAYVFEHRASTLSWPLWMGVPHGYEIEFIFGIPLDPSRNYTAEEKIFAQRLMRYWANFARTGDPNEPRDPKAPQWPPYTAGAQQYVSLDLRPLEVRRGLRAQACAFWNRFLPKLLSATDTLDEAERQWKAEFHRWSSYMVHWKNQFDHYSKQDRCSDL
# [9] = test system: Plasmodium falciparum; test: Antimalarial activity against Plasmodium falciparum infected in humanized SCID mouse model of malaria infection assessed as induction of phenotypic changes in parasite at 217 mg/kg, po measured 96 hrs post dose by microscopic and flow cytometry method; type: functional, organism-based
# Method in brief: (§1)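 P. falciparum-infected humanized mice, standard four-day test; compound given orally at several doses, vehicle (n = 4) and oral chloroquine 10 mg·kg⁻¹ (n = 2) as controls. Parasitemia followed per mouse. Peripheral blood sampled 96 h after starting treatment and analysed by microscopy and by flow cytometry gating infected human erythrocytes.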
# [10] = test system: Plasmodium falciparum; test: Antimalarial activity against Plasmodium falciparum infected in humanized SCID mouse model of malaria infection assessed as induction of abnormal trophozoites with hemozoin granules and pyknotic cells in parasite at 217 mg/kg, po measured 96 hrs post dose by microscopic and flow cytometry method; type: functional, organism-based; method in brief: as §1
# [11] = test system: Blood; test: Drug level in blood of Plasmodium falciparum infected humanized SCID mouse model of malaria infection at 217 mg/kg, po measured 96 hrs post dose; type: ADME, organism-based; details: in vivo
# [12] = test system: Plasmodium falciparum; test: Antimalarial activity against Plasmodium falciparum infected in humanized SCID mouse model of malaria infection assessed as induction of altered rings in parasite at 217 mg/kg, po measured 96 hrs post dose by microscopic and flow cytometry method; type: functional, organism-based; method in brief: as §1
# [13] = test system: HepG2; test: Cytotoxicity against human HepG2 cells; type: cell-based
# [14] = test system: Plasmodium falciparum; test: Antimalarial activity against Plasmodium Plasmodium falciparum infected in orally dosed humanized SCID mouse model of malaria infection; type: functional; details: po; method in brief: as §1
# [15] = Kinetic solubility of the compound by chemoluminescent nitrogen detection kinetic solubility assay; type: physicochemical; details: read-out: Kinetic_solubility
# [16] = Passive permeability by PAMPA method; type: ADME; details: read-out: permeability
# [17] = test system: Plasmodium falciparum; test: Antimalarial activity against Plasmodium falciparum assessed as time duration for 99.9% parasite killing at 10 times antimalarial IC50 level over 48 hrs; type: functional
# Method in brief: (§2)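 Parasite reduction ratio assay on P. falciparum with compound at 10× its Pf IC₅₀. Viable parasite decrease is followed over one life cycle (48 h), giving log₁₀ PRR and the time needed to kill 99.9% of parasites (PCT99.9%).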
# [18] = test system: Plasma; test: Stability in CD1 mouse plasma at 10 mM in presence of serine protease inhibitor PMSF after 0.5 to 2 hrs by UPLC-MS/MS method; type: ADME, cell-free; details: 10000 µM
# [19] = Inhibition of CYP3A (unknown origin) by 4VR metabolism assay; type: ADME, Homo sapiens
# [20] = test system: Blood; test: Stability in CD1 mouse blood at 10 mM after 0.5 to 2 hrs by UPLC-MS/MS method; type: ADME, tissue-based; details: 10000 µM
# [21] = target: Dipeptidyl peptidase 4 (Homo sapiens, UniProt P27487); test: Inhibition of DPP4 (unknown origin)
# Dipeptidyl peptidase 4, sequence (P27487 whole entry): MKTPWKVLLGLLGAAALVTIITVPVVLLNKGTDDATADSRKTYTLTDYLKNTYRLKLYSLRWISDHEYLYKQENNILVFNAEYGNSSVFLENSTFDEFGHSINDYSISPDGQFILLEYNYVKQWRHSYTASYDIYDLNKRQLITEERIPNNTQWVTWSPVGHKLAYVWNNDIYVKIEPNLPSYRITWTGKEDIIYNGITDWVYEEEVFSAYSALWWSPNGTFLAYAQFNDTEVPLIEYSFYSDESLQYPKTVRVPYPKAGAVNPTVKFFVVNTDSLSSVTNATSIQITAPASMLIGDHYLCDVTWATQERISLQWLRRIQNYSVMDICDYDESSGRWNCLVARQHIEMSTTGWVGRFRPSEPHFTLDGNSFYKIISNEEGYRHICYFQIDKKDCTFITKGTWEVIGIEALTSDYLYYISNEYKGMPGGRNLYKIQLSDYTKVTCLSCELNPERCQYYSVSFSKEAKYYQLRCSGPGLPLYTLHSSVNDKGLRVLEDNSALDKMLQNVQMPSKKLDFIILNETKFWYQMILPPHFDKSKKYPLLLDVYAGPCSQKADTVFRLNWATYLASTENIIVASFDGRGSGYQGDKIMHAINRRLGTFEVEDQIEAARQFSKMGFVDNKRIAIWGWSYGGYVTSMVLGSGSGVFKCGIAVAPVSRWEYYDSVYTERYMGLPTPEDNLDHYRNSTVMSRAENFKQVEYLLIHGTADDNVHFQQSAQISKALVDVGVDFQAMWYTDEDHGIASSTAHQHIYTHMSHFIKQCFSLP
# [22] = target: Voltage-gated inwardly rectifying potassium channel KCNH2 (Homo sapiens, UniProt Q12809); test: Inhibition of human ERG by QPatch assay
# Voltage-gated inwardly rectifying potassium channel KCNH2, sequence (Q12809 whole entry): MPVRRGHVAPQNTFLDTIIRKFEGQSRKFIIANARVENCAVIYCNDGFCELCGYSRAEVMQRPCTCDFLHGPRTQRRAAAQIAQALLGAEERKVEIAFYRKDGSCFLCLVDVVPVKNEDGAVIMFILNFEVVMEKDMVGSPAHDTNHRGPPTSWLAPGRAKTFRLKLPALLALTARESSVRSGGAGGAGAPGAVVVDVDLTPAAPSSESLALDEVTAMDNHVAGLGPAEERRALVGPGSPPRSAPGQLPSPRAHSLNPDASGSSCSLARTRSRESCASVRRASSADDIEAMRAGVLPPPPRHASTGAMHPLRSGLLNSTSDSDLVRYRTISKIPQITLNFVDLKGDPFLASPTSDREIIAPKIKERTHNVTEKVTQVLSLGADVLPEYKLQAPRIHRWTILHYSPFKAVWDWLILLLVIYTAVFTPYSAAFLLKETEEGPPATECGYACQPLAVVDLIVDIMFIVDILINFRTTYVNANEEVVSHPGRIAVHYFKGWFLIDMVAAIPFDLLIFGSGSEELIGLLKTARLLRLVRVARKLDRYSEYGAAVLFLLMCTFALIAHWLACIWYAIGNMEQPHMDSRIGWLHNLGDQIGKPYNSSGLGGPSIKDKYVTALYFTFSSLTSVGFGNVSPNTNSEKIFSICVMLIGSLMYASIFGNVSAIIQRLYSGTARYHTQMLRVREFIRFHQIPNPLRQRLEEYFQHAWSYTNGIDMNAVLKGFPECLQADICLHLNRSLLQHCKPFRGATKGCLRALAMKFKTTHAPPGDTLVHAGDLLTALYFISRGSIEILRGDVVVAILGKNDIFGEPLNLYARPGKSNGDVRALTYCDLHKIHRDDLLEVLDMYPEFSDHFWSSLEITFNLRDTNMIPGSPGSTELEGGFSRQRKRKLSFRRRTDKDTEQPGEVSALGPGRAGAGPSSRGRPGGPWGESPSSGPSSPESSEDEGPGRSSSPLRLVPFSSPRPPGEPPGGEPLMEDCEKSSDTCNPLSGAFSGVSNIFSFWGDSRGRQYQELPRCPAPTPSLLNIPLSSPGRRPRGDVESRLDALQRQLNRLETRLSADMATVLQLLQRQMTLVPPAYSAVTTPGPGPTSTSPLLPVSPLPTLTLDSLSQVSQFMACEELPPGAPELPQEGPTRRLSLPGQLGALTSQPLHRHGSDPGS
# [23] = test system: Plasmodium falciparum; test: Antimalarial activity against Plasmodium falciparum assessed as parasite reduction ratio at 10 times antimalarial IC50 level over 48 hrs; type: functional; method in brief: as §2
# [24] = Inhibition of CYP3A (unknown origin) by 4VG metabolism assay; type: ADME, Homo sapiens
# [25] = test system: Plasmodium berghei; test: Antimalarial activity against Plasmodium berghei infected in orally dosed mouse model of malaria infection; type: functional; details: po
# Method in brief: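 Mice infected with P. berghei; compound given orally (p.o.) as 2 doses of 50 mg kg⁻¹.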
# [26] = test system: Plasma; test: Stability in CD1 mouse plasma at 10 mM after 0.5 to 2 hrs by UPLC-MS/MS method; type: ADME, cell-free; details: 10000 µM
# [27] = test system: Plasmodium falciparum; test: Antimalarial activity against Plasmodium falciparum 3D7 infected in erythrocytes incubated for 24 hrs by [3H]hypoxanthine incorporation assay; type: functional, organism-based
# [28] = target: Albumin (Homo sapiens, UniProt P02768); test: Binding affinity to HSA; type: ADME; details: human serum albumin (HSA), read-out: PB (converted)
# Albumin, sequence (P02768 whole entry): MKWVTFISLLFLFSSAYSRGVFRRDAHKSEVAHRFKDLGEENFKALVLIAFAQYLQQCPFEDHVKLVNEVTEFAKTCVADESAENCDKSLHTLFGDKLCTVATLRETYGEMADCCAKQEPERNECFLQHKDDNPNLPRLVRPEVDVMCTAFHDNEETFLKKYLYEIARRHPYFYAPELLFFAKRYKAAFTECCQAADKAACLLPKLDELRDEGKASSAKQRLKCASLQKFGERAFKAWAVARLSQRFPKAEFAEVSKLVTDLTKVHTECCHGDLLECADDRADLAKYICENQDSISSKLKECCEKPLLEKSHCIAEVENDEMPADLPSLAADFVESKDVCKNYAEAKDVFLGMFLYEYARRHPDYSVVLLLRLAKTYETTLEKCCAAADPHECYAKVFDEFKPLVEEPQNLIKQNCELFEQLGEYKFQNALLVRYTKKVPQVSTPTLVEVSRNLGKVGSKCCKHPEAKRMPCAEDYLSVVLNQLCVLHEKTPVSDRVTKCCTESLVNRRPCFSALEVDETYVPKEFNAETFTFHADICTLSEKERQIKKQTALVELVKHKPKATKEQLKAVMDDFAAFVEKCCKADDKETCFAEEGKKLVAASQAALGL
SMILES,IC50 [1],IC50 [2] [µM],Intrinsic clearance [3] [mL/min/g],half-life [4] [min],IC50 [5] [µM],half-life [6] [min],further results
O=C(N1CCCC1)n1cnc(S(=O)(=O)Cc2ccccc2)n1,Not Active,0.418,,,,,
CN(Cc1ccccc1)C(=O)n1cnc(S(=O)(=O)[C@@H]2C[C@H]3CC[C@@H]2C3)n1,,0.256,1.5,19.4,0.379,> 30,
O=C(N1CCCC1)n1cnc(S(=O)(=O)[C@@H]2C[C@H]3CC[C@@H]2C3)n1,,0.084,1,< 5,0.037,> 30,
CC(C)N(C)C(=O)n1cnc(S[C@@H]2C[C@H]3CC[C@@H]2C3)n1,Not Active,0.071,,,,,
CC(C)N(C(=O)n1cnc(S(=O)(=O)[C@@H]2C[C@H]3CC[C@@H]2C3)n1)C(C)C,,> 5,,,> 5,,
O=C1C(O)=C([C@H]2CC[C@H](c3ccc(Cl)cc3)CC2)C(=O)c2ccccc21 [ATOVAQUONE],,0.001,,,0.0003,,Activity [7]: Active
CSc1nc(-c2ccc(OC(F)(F)F)cc2)nn1C(=O)N(C)C,,,,,,,IC50 [8]: 200 µM
CN(C(=O)n1cnc(S(=O)(=O)[C@@H]2C[C@H]3CC[C@@H]2C3)n1)c1ccccc1,,2.69,,,2.71,,
CSc1nc(-c2ccc(OC(F)(F)F)cc2)nn1C(=O)N(C)c1ccccc1,,,,,,,IC50 [8]: > 50000 µM
CC(C)N(C(=O)n1cnc(S[C@@H]2C[C@H]3CC[C@@H]2C3)n1)C(C)C,Not Active,1.42,3.1,< 5,0.537,22.3,
CN(C)C(=O)n1cnc(S(=O)(=O)c2ccc(Cl)cc2)n1,,0.571,,,,,
COc1ccc(CN(C)C(=O)n2cnc(S(=O)(=O)[C@@H]3C[C@H]4CC[C@@H]3C4)n2)cc1,Not Active,0.01,,22.6,,,Activity [9]: Active; Activity [7]: Active; Activity [10]: Active; Drug uptake [11]: Not Active; Activity [12]: Active; IC50 [13]: > 100 µM; ED50 [14]: 100 mg/kg; ED90 [14]: 150 mg/kg; solubility kinetic [15]: 125 µM
CC(C)N(C)C(=O)n1cnc(S(=O)(=O)C2CC3CCC2C3)n1 (stereo not drawn),Not Active,0.016,1.6,3.8,0.028,> 30,Papp [16]: > 30 ×10⁻⁶ cm/s; Time [17]: 48 h; Stability [18]: Stable; IC50 [19]: 31.6 µM; Stability [20]: Unstable; Activity [7]: Active; IC50 [21]: 0.009 µM; inhibition (INH) [22]: Not Active; log(ratio) [23]: 3.1; IC50 [24]: > 50 µM; ED50 [25]: > 50 mg/kg; Stability [26]: Unstable; IC50 [27]: 0.049 µM; fraction unbound [28]: 0.42; IC50 [13]: > 100 µM; solubility kinetic [15]: ≥ 500 µM
O=C(N1CCCC1)n1cnc(S[C@@H]2C[C@H]3CC[C@@H]2C3)n1,,0.178,1.5,< 5,,> 30,
CC(C)N(C)C(=O)n1cnc(S(=O)(=O)c2ccc(Cl)cc2)n1,,0.019,,,,,
CN(Cc1ccc(C(C)(C)C)cc1)C(=O)n1cnc(S(=O)(=O)[C@@H]2C[C@H]3CC[C@@H]2C3)n1,,0.016,,9,,,IC50 [13]: 75.2 µM; solubility kinetic [15]: 28 µM
